# Measured values: ChEMBL document CHEMBL4715731, “Synthesis, antiarrhythmic activity, and toxicological evaluation of mexiletine analogues” (Eur J Med Chem, 2016)
# Assays:
# Left cardiac atrium [1] = assay: Antiarrhythmic activity in 50 Hz sinusoidal alternating current-induced guinea pig left atrium arrhythmias model assessed as increase in threshold of ac-arrhythmia at 1 x 10^-5 M measured for every 30 mins relative to control; format: functional, Cavia porcellus; conditions: dose 1 10^-5M, 0.5 h, at 10 µM
# In short: (§1)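 Guinea pig left atria mounted between platinum field electrodes in modified Krebs-Henseleit (pH 7.4, 95% O2–5% CO2, 35 °C), isometric force recorded. 50 Hz sinusoidal AC of rising strength applied; current intensity (mA/cm²) producing extra beats taken as ac-arrhythmia threshold. Stabilized 60 min, then compounds added cumulatively every 30 min.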
# Left cardiac atrium [2] = assay: Antiarrhythmic activity in 50 Hz sinusoidal alternating current-induced guinea pig left atrium arrhythmias model assessed as increase in threshold of ac-arrhythmia measured for every 30 mins relative to control; format: functional, tissue-based; conditions: Cavia porcellus, 0.5 h
# Left cardiac atrium [3] = assay: Negative inotropic activity in guinea pig left atrium assessed as decrease in 1 Hz driven developed tension at 1 x 10^-5 M relative to control; format: tissue-based, Cavia porcellus; set-up: scale not given: the % may be the effect or the level left; conditions: 10 µM, dose 1 10^-5M
# In short: (§2)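 Guinea pig left atria paced at 1 Hz (rectangular pulses 0.6–0.8 ms, […]) in PSS, pH 7.4, 35 °C, 95% O2–5% CO2. Isometric developed tension recorded. Cumulative concentrations 0.01–100 μM in PSS, each added after steady state. Change expressed as percent of control (n = 5–6).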
# Left cardiac atrium [4] = assay: Negative inotropic activity in guinea pig left atrium assessed as decrease in 1 Hz driven developed tension; format: tissue-based; conditions: Cavia porcellus
# Right cardiac atrium [5] = assay: Negative inotropic activity in guinea pig spontaneously beating right atrium assessed as decrease in developed tension at 5 x 10^-6 M relative to control; format: ADME, tissue-based, Cavia porcellus; set-up: scale not given: the % may be the effect or the level left; conditions: 5 µM, dose 5 10^-6M
# In short: (§3)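 Spontaneously beating guinea pig right atria in PSS, pH 7.4, 35 °C, gassed with 95% O2–5% CO2. Isometric recording of rate and developed force. Compounds added cumulatively, 0.01–100 μM, each after steady state. Percent change from control; rate data n = 7–8. EC50 by probit analysis.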
# Right cardiac atrium [6] = assay: Negative inotropic activity in guinea pig spontaneously beating right atrium assessed as decrease in developed tension; format: ADME, tissue-based; conditions: Cavia porcellus
# In short: (§4)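 Isometric recording of rate and developed force. Compounds added cumulatively, 0.01–100 μM, each after steady state. Percent change from control; rate data n = 7–8. EC50 by probit analysis.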
# Right cardiac atrium [7] = assay: Negative chronotropic activity in guinea pig spontaneously beating right atrium assessed as decrease in atrial rate at 1 x 10^-5 M relative to control; format: ADME, tissue-based, Cavia porcellus; set-up: scale not given: the % may be the effect or the level left; conditions: 10 µM, dose 1 10^-5M; in short: as §4
# Aorta = assay: Inhibition of calcium-induced contraction in K+-depolarized guinea pig aortic strips at 1 x 10^-4 M relative to control; format: tissue-based; conditions: Cavia porcellus, dose 1 10^-4M
# In short: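 Helicoidal guinea pig aortic strips at 1 g resting force in PSS at 35 °C, contracted with 80 mM KCl (K+ replacing Na+). At plateau (about 45 min), compounds added cumulatively, 0.1–100 μM.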
# Ileum [8] = assay: Inhibition of calcium-induced contraction in K+-depolarized guinea pig longitudinal smooth muscle at 5 x 10^-5 M relative to control; format: tissue-based; conditions: Cavia porcellus, dose 5 10^-5M
# Ileum [9] = assay: Inhibition of calcium-induced contraction in K+-depolarized guinea pig longitudinal smooth muscle; format: tissue-based; conditions: Cavia porcellus
# [10] = Toxicity in mouse assessed as motor coordination impairment by measuring number of falls from rotarod at 25 mg/kg, ip measured after 30 mins by rotarod test; format: organism-based; conditions: in vivo, 0.5 h
# [11] = Toxicity in mouse assessed as motor coordination impairment by measuring number of falls from rotarod at 25 mg/kg, ip measured after 45 mins by rotarod test; format: organism-based; conditions: in vivo
# [12] = Toxicity in mouse assessed as motor coordination impairment by measuring number of falls from rotarod at 25 mg/kg, ip measured after 60 mins by rotarod test; format: organism-based; conditions: in vivo, 1 h
# [13] = Toxicity in mouse assessed as motor coordination impairment by measuring number of falls from rotarod at 50 mg/kg, ip measured after 30 mins by rotarod test; format: organism-based; conditions: in vivo, 0.5 h
# [14] = Toxicity in mouse assessed as motor coordination impairment by measuring number of falls from rotarod at 50 mg/kg, ip measured after 45 mins by rotarod test; format: organism-based; conditions: in vivo
# [15] = Toxicity in mouse assessed as motor coordination impairment by measuring number of falls from rotarod at 50 mg/kg, ip measured after 60 mins by rotarod test; format: organism-based; conditions: in vivo, 1 h
# HepG2 [16] = assay: Cytotoxicity against human HepG2 cells at EC50 concentration incubated for 2 hrs by MTT assay; format: cell-based; conditions: hepg2, 2 h
# In short: (§5)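 HepG2 cells in DMEM with 10% FBS at 37 °C, 5% CO2, grown to 70% confluence. 10^4 cells/well treated in serum-free medium for 2 h. MTT at 0.5 mg/mL for 2 h, formazan dissolved in DMSO, absorbance read at 570 nm. Viability as percent of control MTT reduction; sextuplicate, repeated twice.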
# HepG2 [17] = assay: Cytotoxicity against human HepG2 cells at 10 times of EC50 concentration incubated for 2 hrs by MTT assay; format: cell-based; conditions: hepg2, 2 h; in short: as §5
# [18] = Binding affinity to P-gp in dog MDCK-MDR1 cells using calcein-AM as substrate at 100 uM after 30 mins by fluorescence analysis; format: ADME, cell-based, Canis lupus familiaris; conditions: mdck-mdr1, 0.5 h
# In short: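 MDCK-MDR1 cells, 50,000/well, grown to confluence overnight. Compounds in medium incubated 30 min at 37 °C. Calcein-AM then added at 2.5 μM final for 30 min. Cells washed with ice-cold PBS; fluorescence read at 485/535 nm against untreated basal level.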
# Left cardiac atrium [19] = assay: Antiarrhythmic activity in 50 Hz sinusoidal alternating current-induced guinea pig left atrium arrhythmias model assessed as increase in threshold of ac-arrhythmia at 1 x 10^-4 M measured for every 30 mins relative to control; format: functional, Cavia porcellus; conditions: dose 1 10^-4M, 0.5 h, at 100 µM; in short: as §1
# Left cardiac atrium [20] = assay: Negative inotropic activity in guinea pig left atrium assessed as decrease in 1 Hz driven developed tension at 1x 10^-4 M relative to control; format: ADME, tissue-based, Cavia porcellus; set-up: scale not given: the % may be the effect or the level left; conditions: 100 µM, dose 1 10^-4M; in short: as §2
# Right cardiac atrium [21] = assay: Negative chronotropic activity in guinea pig spontaneously beating right atrium assessed as decrease in atrial rate at 1 x 10^-4 M relative to control; format: ADME, tissue-based, Cavia porcellus; set-up: scale not given: the % may be the effect or the level left; conditions: 100 µM, dose 1 10^-4M; in short: as §3
# Right cardiac atrium [22] = assay: Negative chronotropic activity in guinea pig spontaneously beating right atrium assessed as decrease in atrial rate; format: tissue-based; conditions: Cavia porcellus; in short: as §3
# Ileum [23] = assay: Inhibition of calcium-induced contraction in K+-depolarized guinea pig longitudinal smooth muscle at 1 x 10^-4 M relative to control; format: tissue-based; conditions: Cavia porcellus, dose 1 10^-4M
# Left cardiac atrium [24] = assay: Negative inotropic activity in guinea pig left atrium assessed as decrease in 1 Hz driven developed tension at 1 x 10^-7 M relative to control; format: ADME, tissue-based, Cavia porcellus; set-up: scale not given: the % may be the effect or the level left; conditions: 0.1 µM, dose 1 10^-7M; in short: as §2
# Ileum [25] = assay: Inhibition of calcium-induced contraction in K+-depolarized guinea pig longitudinal smooth muscle at 1 x 10^-5 M relative to control; format: tissue-based; conditions: Cavia porcellus, dose 1 10^-5M
# [26] = Binding affinity to P-gp in dog MDCK-MDR1 cells using calcein-AM as substrate after 30 mins by fluorescence analysis; format: ADME, cell-based; conditions: Canis lupus familiaris, MDCK-MDR1, 0.5 h
# Left cardiac atrium [27] = assay: Potency index, ratio of mexiletine EC50 to test compound EC50 for antiarrhythmic activity in guinea pig left atrium model of current induced arrhythmias assessed as increase in threshold of ac-arrhythmia; format: functional, Cavia porcellus
# Left cardiac atrium [28] = assay: Potency index, ratio of mexiletine EC50 to test compound EC50 for negative inotropic activity in guinea pig left atrium assessed as decrease in developed tension; format: ADME, tissue-based, Cavia porcellus
Structure (SMILES),Activity (Left cardiac atrium [1]) [%],EC50 (Left cardiac atrium [2]) [µM],Activity (Left cardiac atrium [3]) [%],EC50 (Left cardiac atrium [4]) [nM],Activity (Right cardiac atrium [5]) [%],EC50 (Right cardiac atrium [6]) [nM],Activity (Right cardiac atrium [7]) [%],inhibition at 100 µM (Aorta) [%],IC50 (Ileum [9]) [µM],Activity [10],Activity [11],Activity [12],Activity [13],Activity [14],Activity [15],Activity (HepG2 [16]),Activity (HepG2 [17]),Activity [18],Activity (Left cardiac atrium [19]) [%],EC50 (Right cardiac atrium [22]) [µM],also measured
Cc1cccc(C)c1OCC(N)C(C)(C)C.Cl (stereo not given),71,2.11,92,42,77,1020,7,38,10.7,2.7,1.7,0.8,3.1,1.8,1.2,Non-Toxic,Non-Toxic,Not Active,–,–,inhibition at 50 µM (Ileum [8]): 73%
Cc1cccc(C)c1OCC(N)C(C)C.Cl (stereo not given),–,18.4,–,21,–,–,–,11,19.6,2.6,2.2,1.1,3,2.1,1,Non-Toxic,Non-Toxic,Not Active,145,13.1,Activity (Left cardiac atrium [20]): 84%; Activity (Right cardiac atrium [21]): 55%; inhibition at 100 µM (Ileum [23]): 88%
Cc1cccc(C)c1OCC(C)N.Cl (stereo not given) [MEXILETINE HYDROCHLORIDE],–,11.6,90,45,–,–,–,5,–,1.3,0.8,–,3.8,3.5,–,–,–,Not Active,64,0.014,inhibition at 100 µM (Ileum [23]): 81%
Cc1cccc(C)c1OCC(N)Cc1ccccc1.Cl (stereo not given),169,4.36,–,12,57,66,24,33,3.6,2.9,1.9,1.2,4.4,3.5,1.3,Non-Toxic,Non-Toxic,–,–,–,Activity (Left cardiac atrium [24]): 79%; inhibition at 10 µM (Ileum [25]): 73%; EC50 [26]: 8.4 µM; Ratio EC50 (Left cardiac atrium [27]): 2.7; Ratio EC50 (Left cardiac atrium [28]): 4
